Active and inactive are the calls of the source. The calls are words filed in the database; no cut-off is given here.
Experiments:
Format in all cases: cell-based
Glucocorticoid receptor = target: T1, Glucocorticoid receptor (Homo sapiens, UniProt P04150); assay: Modulation of glucocorticoid receptor in human SKGT4 cells assessed as receptor translocation from cytoplasm to nucleus after 4 hrs by Hoechst staining relative to Dexamethasone
T1 sequence (P04150 whole entry): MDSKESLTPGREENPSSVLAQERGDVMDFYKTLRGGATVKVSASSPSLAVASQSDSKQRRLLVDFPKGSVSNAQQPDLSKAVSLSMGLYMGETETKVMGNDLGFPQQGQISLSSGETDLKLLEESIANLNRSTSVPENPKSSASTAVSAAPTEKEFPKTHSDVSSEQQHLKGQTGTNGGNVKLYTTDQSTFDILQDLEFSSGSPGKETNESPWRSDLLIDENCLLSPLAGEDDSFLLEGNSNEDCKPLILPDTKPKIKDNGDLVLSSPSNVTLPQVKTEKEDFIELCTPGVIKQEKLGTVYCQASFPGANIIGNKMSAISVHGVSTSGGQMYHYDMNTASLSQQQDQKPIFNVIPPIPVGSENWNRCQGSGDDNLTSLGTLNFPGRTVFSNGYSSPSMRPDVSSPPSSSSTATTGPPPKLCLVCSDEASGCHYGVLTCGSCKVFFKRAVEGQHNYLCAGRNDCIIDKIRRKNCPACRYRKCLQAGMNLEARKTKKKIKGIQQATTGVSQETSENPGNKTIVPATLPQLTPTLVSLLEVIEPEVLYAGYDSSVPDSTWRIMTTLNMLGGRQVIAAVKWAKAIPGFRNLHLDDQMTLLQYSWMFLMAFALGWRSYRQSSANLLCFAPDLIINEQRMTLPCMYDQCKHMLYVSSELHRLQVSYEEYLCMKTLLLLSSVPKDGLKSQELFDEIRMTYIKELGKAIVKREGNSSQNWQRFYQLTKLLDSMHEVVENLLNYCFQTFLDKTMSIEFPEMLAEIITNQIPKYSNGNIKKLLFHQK

[1] = target: T2, Glucocorticoid receptor (Homo sapiens) (UniProt P04150); assay: Modulation of glucocorticoid receptor in human SKGT4 cells assessed as receptor translocation from cytoplasm to nucleus at 100 uM after 240 mins by Hoechst staining relative to Dexamethasone
T2 sequence (whole entry): T1 sequence (P04150 whole entry)
Outline: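 Time course in serum-starved SKGT-4 cells: 100 μM compound for 15, 30, 60, 120 or 240 min in 1% DMSO medium. Fixed, GR immunostained, Hoechst nuclear stain, high-content imaging. Background-corrected nuclear/cytoplasmic GR ratio normalised to Dex 100 nM; mean of two experiments in triplicate, compared with 1% DMSO.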

[2] = target: T3, Mineralocorticoid receptor (Homo sapiens) (UniProt P08235); assay: Modulation of mineralocorticoid receptor in human SKGT4 cells assessed as receptor translocation from cytoplasm to nucleus at 50 uM after 4 hrs by Hoechst staining
T3 sequence (whole entry): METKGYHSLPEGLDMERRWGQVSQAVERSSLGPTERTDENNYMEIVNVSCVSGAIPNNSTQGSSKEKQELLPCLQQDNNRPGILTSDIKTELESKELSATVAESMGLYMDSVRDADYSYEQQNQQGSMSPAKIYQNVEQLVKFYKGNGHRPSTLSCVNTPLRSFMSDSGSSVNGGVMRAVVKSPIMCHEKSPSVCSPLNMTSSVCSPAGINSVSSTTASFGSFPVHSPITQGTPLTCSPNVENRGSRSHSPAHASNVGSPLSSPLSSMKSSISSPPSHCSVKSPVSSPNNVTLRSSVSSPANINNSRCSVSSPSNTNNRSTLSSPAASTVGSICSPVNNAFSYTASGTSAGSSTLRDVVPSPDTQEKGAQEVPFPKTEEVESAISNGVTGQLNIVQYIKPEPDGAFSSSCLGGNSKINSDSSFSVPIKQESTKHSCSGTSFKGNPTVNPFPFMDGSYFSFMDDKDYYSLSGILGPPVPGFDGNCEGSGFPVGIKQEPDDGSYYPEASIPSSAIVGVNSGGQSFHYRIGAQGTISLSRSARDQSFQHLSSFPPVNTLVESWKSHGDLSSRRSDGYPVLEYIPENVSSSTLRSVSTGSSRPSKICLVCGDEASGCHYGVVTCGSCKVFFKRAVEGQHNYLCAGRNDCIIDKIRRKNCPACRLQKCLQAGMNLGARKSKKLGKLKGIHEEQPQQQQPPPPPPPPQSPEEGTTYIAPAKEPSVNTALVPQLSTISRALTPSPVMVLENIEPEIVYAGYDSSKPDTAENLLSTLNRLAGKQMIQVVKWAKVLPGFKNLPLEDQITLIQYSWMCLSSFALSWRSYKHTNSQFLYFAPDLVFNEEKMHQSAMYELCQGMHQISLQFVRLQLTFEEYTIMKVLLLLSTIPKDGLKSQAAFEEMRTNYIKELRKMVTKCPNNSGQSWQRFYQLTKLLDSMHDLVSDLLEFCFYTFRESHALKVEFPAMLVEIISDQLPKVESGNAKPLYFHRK

CC(NC(=O)CC[C@@H](C)[C@H]1CC[C@H]2[C@@H]3[C@@H](O)C[C@@H]4C[C@H](O)CC[C@]4(C)[C@H]3CC[C@]12C)c1ccccc1 (stereo not given in full)
EC50 (Glucocorticoid receptor): 124 µM

C[C@H](CCC(=O)NC1CC1)[C@H]1CC[C@H]2[C@@H]3[C@@H](O)C[C@@H]4C[C@H](O)CC[C@]4(C)[C@H]3CC[C@]12C
EC50 (Glucocorticoid receptor): 7.3 µM | Activity [1]: Active

C[C@H](C(=O)O)[C@H]1CC[C@H]2[C@@H]3[C@@H](O)C[C@@H]4C[C@H](O)CC[C@]4(C)[C@H]3CC[C@]12C
EC50 (Glucocorticoid receptor): 99.7 µM

C[C@H](CCC(=O)N1CCN(Cc2ccccc2)CC1)[C@H]1CC[C@H]2[C@@H]3[C@@H](O)C[C@@H]4C[C@H](O)CC[C@]4(C)[C@H]3CC[C@]12C
EC50 (Glucocorticoid receptor): 5.6 µM | Activity [1]: Active

C[C@H](CCC(=O)N1CCOCC1)[C@H]1CC[C@H]2[C@@H]3[C@@H](O)C[C@@H]4C[C@H](O)CC[C@]4(C)[C@H]3CC[C@]12C
EC50 (Glucocorticoid receptor): 25.3 µM | Activity [1]: Active

C[C@H](CCC(=O)O)[C@H]1CC[C@H]2[C@@H]3[C@@H](O)C[C@@H]4C[C@H](O)CC[C@]4(C)[C@H]3CC[C@]12C
Activity [2]: inactive

C[C@H](CCC#N)[C@H]1CC[C@H]2[C@@H]3[C@@H](O)C[C@@H]4C[C@H](O)CC[C@]4(C)[C@H]3CC[C@]12C
EC50 (Glucocorticoid receptor): 101 µM

C[C@H](CCC(=O)NCc1ccccc1)[C@H]1CC[C@H]2[C@@H]3[C@@H](O)C[C@@H]4C[C@H](O)CC[C@]4(C)[C@H]3CC[C@]12C
EC50 (Glucocorticoid receptor): 110 µM

C[C@H](CC(=O)O)[C@H]1CC[C@H]2[C@@H]3[C@@H](O)C[C@@H]4C[C@H](O)CC[C@]4(C)[C@H]3CC[C@]12C [NORUCHOLIC ACID]
EC50 (Glucocorticoid receptor): 105 µM

C[C@H](C#N)[C@H]1CC[C@H]2[C@@H]3[C@@H](O)C[C@@H]4C[C@H](O)CC[C@]4(C)[C@H]3CC[C@]12C
EC50 (Glucocorticoid receptor): 130 µM

C[C@H](CCC(=O)N1CCNCC1)[C@H]1CC[C@H]2[C@@H]3[C@@H](O)C[C@@H]4C[C@H](O)CC[C@]4(C)[C@H]3CC[C@]12C
EC50 (Glucocorticoid receptor): 50.8 µM

C[C@H](CCC(=O)NCCc1ccccc1)[C@H]1CC[C@H]2[C@@H]3[C@@H](O)C[C@@H]4C[C@H](O)CC[C@]4(C)[C@H]3CC[C@]12C
EC50 (Glucocorticoid receptor): 109 µM
